ChEMBL document CHEMBL1124824, “Synthesis and biological activity of atrial natriuretic factor analogues: effect of modifications to the disulfide bridge” (J Med Chem, 1990)
Starred links: 1 amine or outer side, 2 acyl side, 3 side chain; linkers in the order of their positions; H or OH if unused. Positions of bridges follow the written chain, without caps; N, C: chain ends. Non-standard residues stand in square brackets, D forms with d. Residues, ends and D or L forms follow the SMILES beside them. βAsp = O=C(O)[C@H](CC(=O)[*:2])N[*:1]; Asu = N[C@@H](CCCCCC(=O)O)C(=O)O; Pen = CC(C)(S)[C@H](N)C(=O)O; hCys = N[C@@H](CCS)C(=O)O; X2 = O=C(CCC[*:2])[*:1]; X1 = O=C(CC[*:2])[*:1]; CO = O=C([*:1])[*:2]

Assays:
[1] = target: T1, Atrial natriuretic peptide receptor 2 (Bos taurus, UniProt P46197); test: Binding affinity was determined based on the displacement of [125]r-ANF (99-126) from binding sites on bovine adrenal zona glomerulosa cell membranes (Atrionatriuretic peptide receptor B)
T1 sequence (P46197 whole entry): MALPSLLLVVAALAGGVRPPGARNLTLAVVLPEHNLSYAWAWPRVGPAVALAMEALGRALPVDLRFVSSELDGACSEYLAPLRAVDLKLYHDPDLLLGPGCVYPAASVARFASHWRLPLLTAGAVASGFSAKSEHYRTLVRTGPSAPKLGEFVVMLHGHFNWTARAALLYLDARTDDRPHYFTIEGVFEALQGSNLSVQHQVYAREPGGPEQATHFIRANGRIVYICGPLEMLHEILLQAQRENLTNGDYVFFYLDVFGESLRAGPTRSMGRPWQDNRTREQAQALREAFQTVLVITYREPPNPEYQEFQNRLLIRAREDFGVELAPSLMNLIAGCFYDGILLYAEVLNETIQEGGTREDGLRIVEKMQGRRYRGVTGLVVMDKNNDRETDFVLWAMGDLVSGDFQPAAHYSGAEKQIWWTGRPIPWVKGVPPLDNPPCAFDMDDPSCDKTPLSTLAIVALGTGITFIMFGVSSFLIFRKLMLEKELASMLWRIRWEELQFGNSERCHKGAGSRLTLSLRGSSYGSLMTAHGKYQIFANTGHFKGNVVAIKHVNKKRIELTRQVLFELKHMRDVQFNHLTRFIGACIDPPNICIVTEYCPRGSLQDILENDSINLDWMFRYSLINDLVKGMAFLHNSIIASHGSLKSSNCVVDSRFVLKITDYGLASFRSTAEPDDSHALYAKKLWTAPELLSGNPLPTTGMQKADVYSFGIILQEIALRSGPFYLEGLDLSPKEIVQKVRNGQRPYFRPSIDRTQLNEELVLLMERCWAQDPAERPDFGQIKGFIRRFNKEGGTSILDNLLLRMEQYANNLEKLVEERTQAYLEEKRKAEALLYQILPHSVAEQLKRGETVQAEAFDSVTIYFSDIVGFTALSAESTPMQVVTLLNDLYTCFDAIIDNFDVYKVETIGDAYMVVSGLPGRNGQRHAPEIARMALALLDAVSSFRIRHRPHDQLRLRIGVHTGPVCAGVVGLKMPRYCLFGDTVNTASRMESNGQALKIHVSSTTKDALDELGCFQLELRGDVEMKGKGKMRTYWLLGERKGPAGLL

[2] = target: T2, Atrial natriuretic peptide receptor 3 (Mus musculus, UniProt P70180); test: Binding affinity was determined based on the displacement of [125]r-ANF (99-126) from binding sites on mouse fibroblasts (NIH 3T3) cells (Atrionatriuretic peptide receptor C).
T2 sequence (P70180 whole entry): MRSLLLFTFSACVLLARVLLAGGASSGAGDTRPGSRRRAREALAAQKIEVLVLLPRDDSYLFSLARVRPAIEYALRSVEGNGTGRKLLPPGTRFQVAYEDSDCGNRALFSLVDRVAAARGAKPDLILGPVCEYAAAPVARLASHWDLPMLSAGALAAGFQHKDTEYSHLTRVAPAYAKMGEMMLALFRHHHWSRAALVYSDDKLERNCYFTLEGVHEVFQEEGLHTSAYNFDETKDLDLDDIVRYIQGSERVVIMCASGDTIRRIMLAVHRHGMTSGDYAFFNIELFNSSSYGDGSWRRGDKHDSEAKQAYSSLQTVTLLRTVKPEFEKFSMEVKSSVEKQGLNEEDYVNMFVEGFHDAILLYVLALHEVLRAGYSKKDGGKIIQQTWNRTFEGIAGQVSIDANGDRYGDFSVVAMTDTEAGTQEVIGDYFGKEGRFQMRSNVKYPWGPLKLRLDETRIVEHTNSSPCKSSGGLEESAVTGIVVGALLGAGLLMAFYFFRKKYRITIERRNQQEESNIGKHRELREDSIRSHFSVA

Oryctolagus cuniculus = species on record: Oryctolagus cuniculus; test: Compound was tested for the inhibition of the stimulated contractions of the superfused rabbit thoracic aortic rings.; format: functional, Aorta
Method in brief: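 Rabbit thoracic aorta rings (4 mm) were held isometrically at 10-g resting tension, superfused and precontracted with phenylephrine. Test peptide was added to the superfusate above the tissue in successively higher doses after each recovery. Doses were based on peptide content. EC50 came from the dose-response curve, mean of three determinations ± SEM.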

Rattus norvegicus [3] = species on record: Rattus norvegicus; test: Compound was tested for the K+ excretion for treated over control animals; format: functional
Method in brief: (§1)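 Male Sprague-Dawley rats (300-325 g) under halothane/lidocaine had femoral artery, femoral vein and bladder cannulated. After at least 1 h of recovery in restraint, they received Ringer's (1.2 mL/h), with 10-min urine collections over a 30-min control period. Infusion of 0.5 μg/kg per min for 30 min and a 30-min Ringer's recovery followed. Na+, K+ and Cl- were measured with an electrolyte analyzer, reported as treated minus control μmol/sample. Volume ratio is treated/control over three consecutive 10-min samples, six animals.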

Rattus norvegicus [4] = species on record: Rattus norvegicus; test: Compound was tested for antihypertensive activity in DOCA nephrectomized rats.; format: functional
Method in brief: (§2)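 Rats were anesthetized with halothane after skin infiltration with 2% lidocaine, and the femoral artery and vein were cannulated. After recovery, arterial pressure was recorded. A saline control period was followed by i.v. infusion in 30-min steps at 0.1, 0.2, 0.5 and 1.0 μg/kg per min (70 μL/kg per min). Hydralazine (100 μg/kg per min) was given for standardization. ED50 is in nmol/kg per min, from six animals.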

Rattus norvegicus [5] = species on record: Rattus norvegicus; test: Compound was tested for antihypertensive activity in 5/6 nephrectomized rats.; format: functional; method in brief: as §2
Rattus norvegicus [6] = species on record: Rattus norvegicus; test: Compound was tested for the Na+ excretion for treated over control animals; format: functional; method in brief: as §1

| Compound | IC50 [1] | IC50 [2] | EC50 (Oryctolagus cuniculus) | Electrolyte excretion (Rattus norvegicus [3]) | ED50 (Rattus norvegicus [4]) | ED50 (Rattus norvegicus [5]) | Electrolyte excretion (Rattus norvegicus [6]) |
| --- | --- | --- | --- | --- | --- | --- | --- |
| CC[C@H](C)[C@@H]1NC(=O)[C@H](CCCN=C(N)N)NC(=O)[C@H](CC(=O)O)NC(=O)[C@H]([C@@H](C)CC)NC(=O)[C@H](CCCN=C(N)N)NC(=O)CNC(=O)CNC(=O)[C@H](Cc2ccccc2)NC(=O)CCC=CC[C@@H](C(=O)N[C@@H](CC(N)=O)C(=O)N[C@@H](CO)C(=O)N[C@@H](Cc2ccccc2)C(=O)N[C@@H](CCCN=C(N)N)C(=O)N[C@@H](Cc2ccc(O)cc2)C(=O)O)NC(=O)CNC(=O)[C@H](CC(C)C)NC(=O)CNC(=O)[C@H](CO)NC(=O)[C@H](CCC(N)=O)NC(=O)[C@H](C)NC(=O)CNC1=O | 51 nM | 0.63 nM | 5.5e-10 M 50ul-1 |  |  |  |  |
| CC[C@H](C)[C@@H]1NC(=O)[C@H](CCCN=C(N)N)NC(=O)[C@H](CC(=O)O)NC(=O)[C@H]([C@@H](C)CC)NC(=O)[C@H](CCCN=C(N)N)NC(=O)CNC(=O)CNC(=O)[C@H](Cc2ccccc2)NC(=O)CCCSC[C@@H](C(=O)N[C@@H](CC(N)=O)C(=O)N[C@@H](CO)C(=O)N[C@@H](Cc2ccccc2)C(=O)N[C@@H](CCCN=C(N)N)C(=O)N[C@@H](Cc2ccc(O)cc2)C(=O)O)NC(=O)CNC(=O)[C@H](CC(C)C)NC(=O)CNC(=O)[C@H](CO)NC(=O)[C@H](CCC(N)=O)NC(=O)[C@H](C)NC(=O)CNC1=O (FGGRIDRIGAQSGLGCNSFRY-OH; linker N-16 via X2) | 6.17 nM | 0.56 nM | 2.6e-10 M 50ul-1 |  |  |  |  |
| CC[C@H](C)[C@@H]1NC(=O)[C@H](CCCN=C(N)N)NC(=O)[C@H](CC(=O)O)NC(=O)[C@H]([C@@H](C)CC)NC(=O)[C@H](CCCN=C(N)N)NC(=O)CNC(=O)CNC(=O)[C@H](Cc2ccccc2)NC(=O)CCCCC[C@@H](C(=O)N[C@@H](CC(N)=O)C(=O)N[C@@H](CO)C(=O)N[C@@H](Cc2ccccc2)C(=O)N[C@@H](CCCN=C(N)N)C(=O)N[C@@H](Cc2ccc(O)cc2)C(=O)O)NC(=O)CNC(=O)[C@H](CC(C)C)NC(=O)CNC(=O)[C@H](CO)NC(=O)[C@H](CCC(N)=O)NC(=O)[C@H](C)NC(=O)CNC1=O (FGGRIDRIGAQSGLG[Asu]NSFRY-OH; lactam N-16) | 28.8 nM | 0.78 nM | 4.8e-10 M 50ul-1 |  |  |  |  |
| CC[C@H](C)[C@@H]1NC(=O)[C@H](CCCN=C(N)N)NC(=O)[C@H](CC(=O)O)NC(=O)[C@H]([C@@H](C)CC)NC(=O)[C@H](CCCN=C(N)N)NC(=O)CNC(=O)CNC(=O)[C@H](Cc2ccccc2)NC(=O)CCCSC(C)(C)[C@@H](C(=O)N[C@@H](CC(N)=O)C(=O)N[C@@H](CO)C(=O)N[C@@H](Cc2ccccc2)C(=O)N[C@@H](CCCN=C(N)N)C(=O)N[C@@H](Cc2ccc(O)cc2)C(=O)O)NC(=O)CNC(=O)[C@H](CC(C)C)NC(=O)CNC(=O)[C@H](CO)NC(=O)[C@H](CCC(N)=O)NC(=O)[C@H](C)NC(=O)CNC1=O (FGGRIDRIGAQSGLG[Pen]NSFRY-OH; linker N-16 via X2) | 7.8 nM | 0.35 nM | 6.8e-10 M 50ul-1 |  |  |  |  |
| CC[C@H](C)[C@@H]1NC(=O)[C@H](CCCN=C(N)N)NC(=O)[C@H](CC(=O)O)NC(=O)[C@H]([C@@H](C)CC)NC(=O)[C@H](CCCN=C(N)N)NC(=O)CNC(=O)CNC(=O)[C@H](Cc2ccccc2)NC(=O)CCSCC[C@@H](C(=O)N[C@@H](CC(N)=O)C(=O)N[C@@H](CO)C(=O)N[C@@H](Cc2ccccc2)C(=O)N[C@@H](CCCN=C(N)N)C(=O)N[C@@H](Cc2ccc(O)cc2)C(=O)O)NC(=O)CNC(=O)[C@H](CC(C)C)NC(=O)CNC(=O)[C@H](CO)NC(=O)[C@H](CCC(N)=O)NC(=O)[C@H](C)NC(=O)CNC1=O (FGGRIDRIGAQSGLG[hCys]NSFRY-OH; linker N-16 via X1) | 7.8 nM | 0.21 nM | 3.5e-10 M 50ul-1 |  |  |  |  |
| CC[C@H](C)[C@@H]1NC(=O)[C@H](CCCN=C(N)N)NC(=O)[C@H](CC(=O)O)NC(=O)[C@H]([C@@H](C)CC)NC(=O)[C@H](CCCN=C(N)N)NC(=O)CNC(=O)CNC(=O)[C@H](Cc2ccccc2)NC(=O)[C@@H](NC(=O)[C@H](CO)NC(=O)[C@@H](N)CO)CSSC[C@@H](C(=O)N[C@@H](CC(N)=O)C(=O)N[C@@H](CO)C(=O)N[C@@H](Cc2ccccc2)C(=O)N[C@@H](CCCN=C(N)N)C(=O)N[C@@H](Cc2ccc(O)cc2)C(=O)O)NC(=O)CNC(=O)[C@H](CC(C)C)NC(=O)CNC(=O)[C@H](CO)NC(=O)[C@H](CCC(N)=O)NC(=O)[C@H](C)NC(=O)CNC1=O (H-SSCFGGRIDRIGAQSGLGCNSFRY-OH; disulfide 3-19) [listing 1 of 2 here] | 1.37 nM | 0.35 nM |  |  |  |  |  |
| CC[C@H](C)[C@@H]1NC(=O)[C@H](CCCN=C(N)N)NC(=O)[C@H](CC(=O)O)NC(=O)[C@H]([C@@H](C)CC)NC(=O)[C@H](CCCN=C(N)N)NC(=O)CNC(=O)CNC(=O)[C@H](Cc2ccccc2)NC(=O)[C@@H](NC(=O)[C@H](CO)NC(=O)[C@@H](N)CO)CSSC[C@@H](C(=O)N[C@@H](CC(N)=O)C(=O)N[C@@H](CO)C(=O)N[C@@H](Cc2ccccc2)C(=O)N[C@@H](CCCN=C(N)N)C(=O)N[C@@H](Cc2ccc(O)cc2)C(=O)O)NC(=O)CNC(=O)[C@H](CC(C)C)NC(=O)CNC(=O)[C@H](CO)NC(=O)[C@H](CCC(N)=O)NC(=O)[C@H](C)NC(=O)CNC1=O (H-SSCFGGRIDRIGAQSGLGCNSFRY-OH; disulfide 3-19) [listing 2 of 2 here] |  |  | 8.9e-11 M 50ul-1 |  |  |  |  |
| CC[C@H](C)[C@H](NC(=O)[C@H](CCCN=C(N)N)NC(=O)[C@H](CC(=O)O)NC(=O)[C@@H](NC(=O)[C@H](CCCN=C(N)N)NC(=O)CNC(=O)CNC(=O)[C@H](Cc1ccccc1)NC(=O)N[C@@H](CC(=O)OC)C(=O)O)[C@@H](C)CC)C(=O)NCC(=O)N[C@@H](C)C(=O)N[C@@H](CCC(N)=O)C(=O)N[C@@H](CO)C(=O)NCC(=O)N[C@@H](CC(C)C)C(=O)NCC(=O)N[C@@H](CS)C(=O)N[C@@H](CC(N)=O)C(=O)N[C@@H](CO)C(=O)N[C@@H](Cc1ccccc1)C(=O)N[C@@H](CCCN=C(N)N)C(=O)N[C@@H](Cc1ccc(O)cc1)C(=O)O ({OMe-βAsp-CO}-FGGRIDRIGAQSGLGCNSFRY-OH) | 8.67 nM |  | 1.4e-10 M 50ul-1 | 23.5 uM sample-1 | >4 nM/min/kg | >2 nM/min/kg | 38.1 uM sample-1 |
